Experimental data pooled from the literature.
Target: Serine/threonine-protein kinase PLK3 (PLK3, Homo sapiens, UniProt Q9H4B4)

SMILES | test | conditions | remaining binding [%]
C[C@@H]1CN(c2cc(-c3n[nH]c4ccc(OC5(C)CC5)cc34)ncn2)C[C@H](C)O1 | cell-free assay, competition with immobilised ligand | 0.1 µM | 84
c1cnn2ncc(-c3ccnc(N4CCC45COC5)n3)c2c1 | binding | 1 µM | 79
COc1ncc2cc3ccccc3nc2c1C#N | cell-free assay, competition with immobilised ligand | 5 µM | 69
O=C(Nc1c[nH]nc1C(=O)NC1CCNCC1)c1cc(F)cc(F)c1 | binding, competition with immobilised ligand | 1 µM | 86
C[C@H](NC(=O)c1cnc2n1[C@](C)(Cc1ccc(C#N)cc1)C(=O)N2c1cc(Cl)c(F)c(Cl)c1)C(=O)NC1(c2ccccn2)CC1 | cell-free assay, competition with immobilised ligand | 1 µM | 81
O=C(c1ccc(Nc2ncc(Cl)c(-c3cc4ccccc4s3)n2)cc1)N1CCC(N2CCCC2)CC1 | binding, competition with immobilised ligand | 1 µM | 58
CN(c1nccc(-c2cnn3ncccc23)n1)C1CC1 | binding | 1 µM | 86
CCOCCn1cc(C(=O)Nc2ccc(-n3nc(-c4cccnc4)cc3C(F)(F)F)cn2)ccc1=O | cell-free assay, competition with immobilised ligand | 1 µM | 84
C=CC(=O)N1CCC(C(=O)NCC(=O)N2CCN(c3nc(-c4cnc(N)nc4C(F)F)nc(N4CCOCC4)n3)CC2)CC1 | binding, competition with immobilised ligand | 1 µM | 58
C[C@H](c1ccc(F)cc1)N(Cc1cccc(C(=O)O)c1)C(=O)c1cnc2ccccc2c1 | cell-free assay, competition with immobilised ligand | 1 µM | 100
CN(C)c1nccc(-c2cnn3ncccc23)n1 | binding | 1 µM | 83
Cc1cnc(Nc2ccc(C(=O)N3CCC(N4CCCC4)CC3)cc2)nc1-c1cc2ccccc2s1 | binding, competition with immobilised ligand | 1 µM | 42
COc1cnc(Nc2cccc(S(N)(=O)=O)c2)nc1N1CCN(c2ccccc2)CC1 | binding, competition with immobilised ligand | 1 µM | 95
CN(CCCC(F)(F)F)c1nccc(-c2cnn3ncccc23)n1 | binding | 1 µM | 100
C[C@@H](c1ccc(-n2cnc3c(N)ncnc32)cc1)N1CCc2nn(C)c(Cc3ccccc3)c2C1=O | binding, competition with immobilised ligand | 0.1 µM | 76
N[C@@H]1CCN(c2nccc(-c3cnn4ncccc34)n2)C1 | binding | 1 µM | 100
FC(F)(F)Oc1cccc(-c2cnc3ccc(-c4ccncc4)nn23)c1 | cell-free assay, competition with immobilised ligand | 5 µM | 63
CS(=O)(=O)c1cc(C2(NC(=O)c3cncc4c3cnn4-c3ccc(F)cc3)CC2)ccn1 | cell-free assay, competition with immobilised ligand | 1 µM | 68
C[C@@H]1CN(c2ccc3ncc(-c4ccc5[nH]nc(C6CC6)c5c4)n3n2)C[C@H](C)O1 | binding, competition with immobilised ligand | 0.5 µM | 98
O=C(NCCCN1CCOCC1)c1ccc(Nc2ncc(Cl)c(-c3ccc(Cl)s3)n2)cc1 | binding, competition with immobilised ligand | 1 µM | 7.8
CN(C)c1ncnc(-c2ccc3nc(Nc4cc(CN5CCN(C(=O)CC(F)(F)F)CC5)ccn4)[nH]c3c2)c1Cl | cell-free assay, competition with immobilised ligand | 1 µM | 100
C[C@H]1CCN(c2nccc(-c3cnn4ncccc34)n2)C1 | binding | 1 µM | 75
COCCOc1nc(-c2ccc(Cl)nc2)nc2c1CN(C(=O)c1ncn3ccccc13)CC2 | cell-free assay, competition with immobilised ligand | 0.1 µM | 100
CCN1CCN(Cc2ccc(C(=O)Nc3ccc(C)c(Oc4ccc5c(c4)CC(=O)N5)c3)cc2C(F)(F)F)CC1 | binding, competition with immobilised ligand | 1 µM | 100
